Source: paper PMC5819740 (ACS chemical biology, 2017)
Read-outs that look alike come from different tables or passages of the source.

Experiments:
[1] = target: T1, EcDHFR (Escherichia coli, UniProt P0ABQ4); assay: biochemical; assay type: biochemical; conditions: for Inhibition of EcDHFR activity in single-concentration initial screen: 1mM inhibitor (Fig 2A legend)
[2] = target: T1, EcDHFR; assay type: binding; conditions: thermal shift at single concentration of 0.5 mM small molecule, 5μM EcDHFR
[3] = target: T1, EcDHFR; assay type: biochemical; conditions: lower substrate, global non-linear fits
[4] = target: EcDHFR L28R mutant; assay: DHFR inhibition assay on drug-resistant single mutant; assay type: biochemical, Escherichia coli; conditions: L28R mutant vs wild-type
Method in brief: (§1)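 Purified recombinant E. coli DHFR (wild-type, or L28R, A26T/L28R, P21L/L28R mutants) in 100mM HEPES pH 7.3 at ~22 °C with 60 μM NADPH, 50 μM H2F and varied test compound; wild-type enzyme at 16.7nM. Reactions were enzyme-started, and NADPH consumption was followed at 340 nm for 100 s (initial rates, <5% product), corrected for non-enzymatic NADPH loss. Run in duplicate; IC50 fitted to y = 100%/[1+(I/IC50)].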

[5] = target: EcDHFR A26T/L28R mutant; assay: DHFR inhibition assay on drug-resistant double mutant; assay type: biochemical, Escherichia coli; conditions: A26T/L28R mutant vs wild-type
Method in brief: as §1

[6] = target: EcDHFR P21L/L28R mutant; assay: as above; assay type: biochemical, Escherichia coli; conditions: P21L/L28R mutant vs wild-type
Method in brief: as §1

[7] = target: T1, EcDHFR; conditions: cited from earlier work
[8] = Insolubility limit in growth assay medium; conditions: 30 °C, aqueous buffer, kinetic from dmso stock
[9] = tested on: E. coli cultures; assay: Rescue of growth by metabolic complement folAmix; assay type: cell-based; conditions: M9-media supplemented with folAmix; different resveratrol concentrations
[10] = tested on: Escherichia coli; conditions: read-out: estimated IC50 (antibacterial activity); cited from earlier work
[11] = tested on: E. coli strain with chromosomal folA replaced by mutant L28R; conditions: cited from earlier work
[12] = 60μM NADPH, 50μM H2F, 100mM HEPES pH 7.3, 16.7nM EcDHFR, ± S.E.
[13] = substrate H2F, saturating NADPH

T1 sequence (P0ABQ4 whole entry): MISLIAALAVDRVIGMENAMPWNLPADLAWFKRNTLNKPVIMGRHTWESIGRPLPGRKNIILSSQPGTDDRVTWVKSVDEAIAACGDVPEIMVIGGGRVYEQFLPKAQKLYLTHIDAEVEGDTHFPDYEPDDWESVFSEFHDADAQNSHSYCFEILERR

**Q.** With `O=S(=O)(O)c1cc(N=C=S)ccc1C=Cc1ccc(N=C=S)cc1S(=O)(=O)O` [DIDS] as the molecule, how does the IC50 [1, 12] read?
**A.** The IC50 was 51 ± 1.7 µM.

**Q.** And the “Inhibition of EcDHFR activity in single-concentration initial screen” value (“Inhibition of EcDHFR activity” for short) [1]?
**A.** The value was “showed inhibition”.

**Q.** Which IC50 [1, 12] does the source give for `O=[N+]([O-])c1ccc(/C=C/c2ccc([N+](=O)[O-])cc2S(=O)(=O)O)c(S(=O)(=O)O)c1` [DNDS, dinitro disulfonic acid] here?
**A.** The IC50 was 45.3 ± 10.1 µM.

**Q.** What about the “Inhibition of EcDHFR activity” value [1] of the same molecule?
**A.** Its value is “showed inhibition”.

**Q.** And the ΔTm [2]?
**A.** The ΔTm was 1.9 °C.

**Q.** Which results are given for `Nc1ccc(C=Cc2ccc(N)cc2S(=O)(=O)O)c(S(=O)(=O)O)c1` [flavonic acid]?
**A.** IC50 [1, 12]: 36.7 ± 3.1 µM; Inhibition of EcDHFR activity in single-concentration initial screen [1]: showed inhibition; αKi [3, 13]: 76.25 ± 6.82 µM

**Q.** Which results are given for `COc1ccc(CC(=O)c2ccc(O)cc2O)cc1` [ononetin]?
**A.** IC50 [1]: 83.4 ± 1.1 µM; Ki [1]: 83.4 µM; Inhibition of EcDHFR activity in single-concentration initial screen [1]: inhibits the enzyme; Inhibition Mechanism ([3]; NADPH titrated at saturating H2F): uncompetitive inhibition; αKi [3, 13]: 111.2 ± 12.37 µM; αKi ([3]; substrate NADPH, saturating H2F): 113.2 ± 13.1 µM; IC50 curve compared with wild-type enzyme [4]: superimposable; IC50 curve compared with wild-type enzyme [5]: superimposable; IC50 curve compared with wild-type enzyme [6]: superimposable; Binding to EcDHFR by DSF [7]: showed binding to EcDHFR

**Q.** For `Oc1cc(O)cc(/C=C/c2ccc(O)cc2O)c1` [oxyresveratrol], which solubility [8] is on record?
**A.** The solubility was no more than 250 µM.

**Q.** Which IC50 [1] does the source give for `Oc1ccc(/C=C/c2cc(O)cc(O)c2)cc1` [resveratrol] here?
**A.** The IC50 was 95.7 ± 3 µM.

**Q.** And the Ki [1]?
**A.** The Ki was 95.7 µM.

**Q.** What about the “Inhibition of EcDHFR activity” value [1] of the same molecule?
**A.** Its value is “showed inhibition”.

**Q.** What about the αKi [3, 13] of the same molecule?
**A.** Its αKi is 88.30 ± 6.02 µM.

**Q.** And the “IC50 curve compared with wild-type enzyme” value [4]?
**A.** The value was “superimposable”.

**Q.** What about the “IC50 curve compared with wild-type enzyme” value [5] of the same molecule?
**A.** Its value is “superimposable”.

**Q.** And the “IC50 curve compared with wild-type enzyme” value [6]?
**A.** Its value is “superimposable”.

**Q.** And the “Effect of folAmix on growth of inhibited cells” value [9]?
**A.** The value was “fully restores growth”.

**Q.** And the IC50 [10]?
**A.** Its IC50 is 250 µM.

**Q.** What about the solubility [8] of the same molecule?
**A.** Its solubility is no more than 250 µM.

**Q.** For `COc1cc(Cc2cnc(N)nc2N)cc(OC)c1OC` [trimethoprim], which “Increase in resistance conferred by L28R variant” value [11] is on record?
**A.** The value was “approximately 50 fold”.
